Reference: ChEMBL document CHEMBL5154684 (J Med Chem, 2022)
Blank lines part the entries; values can stand above or below the molecule they belong to. Activity calls are given as the source filed them. No cut-off for these calls is given here.

Assays:
[1] = target: Rho-associated protein kinase 2 (Homo sapiens, UniProt O75116); experiment: Inhibition of ROCK2 (unknown origin) using KEAKEKRQEQIAKRRRLSSLRASTSKSGGSQK-peptide as substrate incubated for 30 mins in presence of [gamma-33P]-ATP
Homo sapiens = species on record: Homo sapiens; experiment: Selectivity ratio of CD for Nrf2 activation in HEK293T cells to IC50 for inhibition of ROCK2 (unknown origin); type: cell-based
In short: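 Ratio of CD to ROCK2 IC50. CD is the concentration doubling ARE-luciferase over basal in transfected HEK293T cells after 16 h. […] Reactions were stopped with orthophosphoric acid and captured on P81 filters.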

[2] = target: T1, Nuclear factor erythroid 2-related factor 2 (Homo sapiens) (UniProt Q16236); experiment: Activation of Nrf2 transcriptional activity in HEK293T cells transfected with TK-Renilla reporter vector and cotransfected with ARE-LUC vector measured after 16 hrs by dual-luciferase reporter gene assay; type: cell-based; conditions: filed as activator, dose 6-60 µM, DDE = dose-dependent effect
T1 sequence (whole entry): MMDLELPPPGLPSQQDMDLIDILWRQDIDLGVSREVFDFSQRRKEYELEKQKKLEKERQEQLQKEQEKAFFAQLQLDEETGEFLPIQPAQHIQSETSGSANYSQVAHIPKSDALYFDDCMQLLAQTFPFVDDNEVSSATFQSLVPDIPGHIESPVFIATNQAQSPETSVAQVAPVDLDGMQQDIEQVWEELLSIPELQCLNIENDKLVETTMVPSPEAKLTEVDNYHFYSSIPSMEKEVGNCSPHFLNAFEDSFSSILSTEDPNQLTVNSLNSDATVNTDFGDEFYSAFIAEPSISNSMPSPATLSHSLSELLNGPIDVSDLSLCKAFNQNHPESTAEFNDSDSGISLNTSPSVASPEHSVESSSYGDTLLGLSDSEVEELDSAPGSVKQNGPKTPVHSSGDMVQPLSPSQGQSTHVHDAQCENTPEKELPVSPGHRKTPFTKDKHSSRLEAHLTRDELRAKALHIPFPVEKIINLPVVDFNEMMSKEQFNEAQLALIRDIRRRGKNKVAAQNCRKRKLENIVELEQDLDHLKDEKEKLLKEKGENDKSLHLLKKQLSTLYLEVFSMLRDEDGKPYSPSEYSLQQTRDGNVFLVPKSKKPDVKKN
In short: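 HEK293T cells were seeded and cultured 16 h, then co-transfected by calcium phosphate with 3×ARE-LUC and TK-Renilla. […] Lysates were read by dual-luciferase. Triplicates, at least twice. CD is the concentration that doubles luciferase over basal.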

[3] = target: T1, Nuclear factor erythroid 2-related factor 2 (Homo sapiens); experiment: Activation of Nrf2 transcriptional activity in human SH-SY5Y cells assessed as increase in NQO1 protein levels at 20 uM incubated for 24 hrs by immunoblot analysis; type: cell-based; conditions: filed as activator
In short: (§1)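 SH-SY5Y cells exposed to 20 μM for 4, 8 and 24 h. […] Densitometry normalized to β-actin. Duplicate, at least twice; one-way ANOVA with Tukey post-test.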

Albumin [4] = target: T2, Albumin (Homo sapiens, UniProt P02768); experiment: Binding affinity to human serum albumin assessed as Stern-Volmer quenching constant by Stern-Volmer plot analysis; type: ADME; conditions: isolated protein
T2 sequence (P02768 whole entry): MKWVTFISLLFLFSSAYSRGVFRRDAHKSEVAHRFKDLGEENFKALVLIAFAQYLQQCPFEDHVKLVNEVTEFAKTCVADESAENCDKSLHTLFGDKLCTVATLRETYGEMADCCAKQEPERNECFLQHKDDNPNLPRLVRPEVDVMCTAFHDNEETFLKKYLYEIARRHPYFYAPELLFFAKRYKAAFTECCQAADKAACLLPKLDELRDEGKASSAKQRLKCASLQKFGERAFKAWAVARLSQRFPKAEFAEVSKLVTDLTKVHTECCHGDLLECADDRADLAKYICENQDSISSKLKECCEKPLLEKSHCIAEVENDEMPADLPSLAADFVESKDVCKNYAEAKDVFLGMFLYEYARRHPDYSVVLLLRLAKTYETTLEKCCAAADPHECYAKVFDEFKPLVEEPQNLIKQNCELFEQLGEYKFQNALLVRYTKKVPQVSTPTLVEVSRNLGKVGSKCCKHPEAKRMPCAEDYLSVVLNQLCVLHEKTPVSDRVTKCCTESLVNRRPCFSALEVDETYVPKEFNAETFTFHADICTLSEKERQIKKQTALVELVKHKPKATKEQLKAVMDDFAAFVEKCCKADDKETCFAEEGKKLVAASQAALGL

[5] = target: T1, Nuclear factor erythroid 2-related factor 2 (Homo sapiens); experiment: Induction of Nrf2 signalling pathway in human lymphoblast assessed as increase in HMOX1 protein level at 20 uM measured after 24 hrs by immunoblot analysis; type: cell-based; conditions: Lymphoblastoid cell, filed as activator
[6] = target: T1, Nuclear factor erythroid 2-related factor 2 (Homo sapiens); experiment: Activation of Nrf2 transcriptional activity in human SH-SY5Y cells assessed as increase in HMOX1 mRNA expression at 20 uM by RT-qPCR analysis; type: cell-based; conditions: filed as activator, time 4-24 hrs, TDE = time-dependent effect
In short: (§2)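 SH-SY5Y cells (DMEM/Ham's F12, 10% FBS) were treated at 20 μM for 4, 8 and 24 h. HMOX1 and NQO1 mRNA measured by qRT-PCR, normalized to β-actin mRNA. Mean of n = 4 ± S.E.M., experiments done twice.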

[7] = target: T3, Nuclear factor erythroid 2-related factor 2 (Mus musculus) (UniProt Q60795); experiment: Activation of Nrf2 transcriptional activity in KEAP1+/+ mouse embryonic fibroblast cells assessed as increase in HMOX1 mRNA levels at 20 uM by RT-qPCR analysis; type: cell-based; conditions: filed as activator, time 4-24 hrs, TDE = time-dependent effect
T3 sequence (whole entry): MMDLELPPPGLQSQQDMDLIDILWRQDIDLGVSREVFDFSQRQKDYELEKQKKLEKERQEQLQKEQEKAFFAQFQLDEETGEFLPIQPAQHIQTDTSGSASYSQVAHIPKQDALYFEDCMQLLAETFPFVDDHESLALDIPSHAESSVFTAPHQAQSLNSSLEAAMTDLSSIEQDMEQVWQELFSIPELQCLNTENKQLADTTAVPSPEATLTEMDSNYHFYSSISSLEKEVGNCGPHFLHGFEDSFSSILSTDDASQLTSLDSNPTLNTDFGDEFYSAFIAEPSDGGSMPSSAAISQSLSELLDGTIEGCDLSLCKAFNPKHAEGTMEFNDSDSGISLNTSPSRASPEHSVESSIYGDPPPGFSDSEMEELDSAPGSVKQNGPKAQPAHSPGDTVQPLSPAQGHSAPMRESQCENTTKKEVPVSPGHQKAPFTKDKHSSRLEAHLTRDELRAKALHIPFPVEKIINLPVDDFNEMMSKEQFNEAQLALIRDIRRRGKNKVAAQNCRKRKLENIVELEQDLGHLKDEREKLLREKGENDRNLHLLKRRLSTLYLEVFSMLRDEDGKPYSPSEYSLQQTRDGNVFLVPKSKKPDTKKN
In short: (§3)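 Keap1+/+ and Keap1–/– MEFs were grown in DMEM with 10% FBS and treated at 20 μM for 4, 8 and 24 h. HMOX1 and NQO1 mRNA measured by qRT-PCR, normalized to β-actin mRNA. n = 4 ± S.E.M., experiments done twice; two-way ANOVA with Bonferroni post hoc.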

[8] = target: T1, Nuclear factor erythroid 2-related factor 2 (Homo sapiens); experiment: Induction of Nrf2 signalling pathway in ALS patient derived human lymphoblasts harboring SOD1 mutation assessed as increase in HMOX1 protein level at 20 uM measured after 24 hrs by immunoblot analysis; type: cell-based; conditions: Lymphoblastoid cell, filed as activator
[9] = target: T1, Nuclear factor erythroid 2-related factor 2 (Homo sapiens); experiment: Activation of Nrf2 transcriptional activity in human SH-SY5Y cells assessed as increase in NQO1 mRNA expression at 20 uM by RT-qPCR analysis; type: cell-based; conditions: filed as activator, time 4-24 hrs, TDE = time-dependent effect; in short: as §2
[10] = target: T3, Nuclear factor erythroid 2-related factor 2 (Mus musculus); experiment: Activation of Nrf2 transcriptional activity in KEAP1-/- mouse embryonic fibroblast cells assessed as increase in HMOX1 mRNA levels at 20 uM measured upto 24 hrs by RT-qPCR analysis; type: cell-based; conditions: filed as activator; in short: as §3
[11] = target: T1, Nuclear factor erythroid 2-related factor 2 (Homo sapiens); experiment: Induction of Nrf2 signalling pathway in ALS patient derived human lymphoblasts harboring SOD1 mutation assessed as increase in NQO1 mRNA level at 20 uM measured after 24 hrs by RT-qPCR analysis; type: cell-based; conditions: Lymphoblastoid cell, filed as activator
In short: (§4)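 EBV-immortalized lymphoblastoid lines from controls, sALS and SOD1-ALS patients were grown in RPMI-1640 with 10% FBS. They were seeded at 1 × 10^6 cells/mL, serum-starved 12 h, then treated at 20 μM for 24 h. HMOX1 and NQO1 mRNA measured by qRT-PCR, normalized to β-actin mRNA. n = 6–7 controls, 5–6 sALS, 4 SOD1-ALS, ± S.E.M.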

[12] = target: T1, Nuclear factor erythroid 2-related factor 2 (Homo sapiens); experiment: Induction of Nrf2 signalling pathway in human lymphoblast assessed as increase in HMOX1 mRNA level at 20 uM measured after 24 hrs by RT-qPCR analysis; type: cell-based; conditions: Lymphoblastoid cell, filed as activator; in short: as §4
Albumin [13] = target: T2, Albumin; experiment: Binding affinity to human serum albumin assessed as association constant by Scatchard equation; type: ADME; conditions: isolated protein
[14] = target: T1, Nuclear factor erythroid 2-related factor 2 (Homo sapiens); experiment: Induction of Nrf2 signalling pathway in human lymphoblast assessed as increase in NQO1 protein level at 20 uM measured after 24 hrs by immunoblot analysis; type: cell-based; conditions: Lymphoblastoid cell, filed as activator
[15] = target: T1, Nuclear factor erythroid 2-related factor 2 (Homo sapiens); experiment: Activation of Nrf2 transcriptional activity in human SH-SY5Y cells assessed as increase in HO-1 protein levels at 20 uM incubated for 24 hrs by immunoblot analysis; type: cell-based; conditions: filed as activator; in short: as §1
[16] = target: T1, Nuclear factor erythroid 2-related factor 2 (Homo sapiens); experiment: Activation of Nrf2 transcriptional activity in human SH-SY5Y cells assessed as induction of accumulation of Nrf2 in nucleus at 20 uM incubated for 30 to 240 mins by Immunoblotting analysis; type: cell-based; conditions: filed as activator, time 60-240 min, in the assay text read “60 to 240 mins” for “30 to 240 mins”
In short: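 SH-SY5Y cells treated at 20 μM for 1, 2 and 4 h. Cytosolic and nuclear fractions were prepared by hypotonic NP-40 lysis followed by a nuclear extraction buffer. […] Duplicate, at least twice.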

[17] = target: T1, Nuclear factor erythroid 2-related factor 2 (Homo sapiens); experiment: Induction of Nrf2 signalling pathway in human lymphoblast assessed as increase in NQO1 mRNA level at 20 uM measured after 24 hrs by RT-qPCR analysis; type: cell-based; conditions: Lymphoblastoid cell, filed as activator; in short: as §4
[18] = target: T1, Nuclear factor erythroid 2-related factor 2 (Homo sapiens); experiment: Induction of Nrf2 signalling pathway in human lymphoblast assessed as increase in Nrf2 protein level at 20 uM measured after 24 hrs by immunoblot analysis; type: cell-based; conditions: Lymphoblastoid cell, filed as activator
[19] = Stability in pooled human liver microsomes assessed as intrinsic clearance at 8 uM in presence of NADPH measured upto 60 mins by HPLC-MS analysis; type: ADME, Microsome; conditions: 1 h
[20] = target: Keap1/Nrf2 (Homo sapiens) (UniProt Q16236+Q14145); experiment: Inhibition of Nrf2 (unknown origin)/KEAP1 (unknown origin) protein-protein interaction by measuring inflection temperature at 100 uM by differential scanning fluorimetry; type: protein assay
Chain of Keap1/Nrf2 (Homo sapiens) (Q14145 whole entry, looked up, one chain of several): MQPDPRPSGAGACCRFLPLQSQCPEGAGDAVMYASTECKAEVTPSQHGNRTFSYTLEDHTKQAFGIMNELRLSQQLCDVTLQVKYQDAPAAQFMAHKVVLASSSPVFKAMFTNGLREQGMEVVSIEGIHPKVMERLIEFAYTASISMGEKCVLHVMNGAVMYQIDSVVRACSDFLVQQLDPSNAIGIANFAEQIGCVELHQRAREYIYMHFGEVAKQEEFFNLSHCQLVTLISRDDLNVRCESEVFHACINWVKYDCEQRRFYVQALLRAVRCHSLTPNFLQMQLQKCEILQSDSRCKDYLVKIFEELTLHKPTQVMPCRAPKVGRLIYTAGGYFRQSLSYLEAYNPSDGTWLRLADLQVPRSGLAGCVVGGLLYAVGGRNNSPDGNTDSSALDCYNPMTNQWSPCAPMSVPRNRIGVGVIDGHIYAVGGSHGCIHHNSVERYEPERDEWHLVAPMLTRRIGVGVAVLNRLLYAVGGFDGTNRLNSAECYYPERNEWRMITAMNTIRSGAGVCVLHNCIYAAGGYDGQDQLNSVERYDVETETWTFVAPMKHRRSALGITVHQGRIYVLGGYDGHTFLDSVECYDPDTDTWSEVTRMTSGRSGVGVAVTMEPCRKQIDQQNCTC

[21] = target: T3, Nuclear factor erythroid 2-related factor 2 (Mus musculus); experiment: Activation of Nrf2 transcriptional activity in KEAP1+/+ mouse embryonic fibroblast cells assessed as increase in NQO1 mRNA levels at 20 uM by RT-qPCR analysis; type: cell-based; conditions: filed as activator, time 4-24 hrs, TDE = time-dependent effect; in short: as §3
[22] = target: T1, Nuclear factor erythroid 2-related factor 2 (Homo sapiens); experiment: Induction of Nrf2 signalling pathway in ALS patient derived human lymphoblasts harboring SOD1 mutation assessed as increase in HMOX1 mRNA level at 20 uM measured after 24 hrs by RT-qPCR analysis; type: cell-based; conditions: Lymphoblastoid cell, filed as activator; in short: as §4
[23] = target: T1, Nuclear factor erythroid 2-related factor 2 (Homo sapiens); experiment: Induction of Nrf2 signalling pathway in ALS patient derived human lymphoblasts harboring SOD1 mutation assessed as increase in NQO1 protein level at 20 uM measured after 24 hrs by immunoblot analysis; type: cell-based; conditions: Lymphoblastoid cell, filed as activator

Chain of Rho-associated protein kinase 2 (O75116 whole entry): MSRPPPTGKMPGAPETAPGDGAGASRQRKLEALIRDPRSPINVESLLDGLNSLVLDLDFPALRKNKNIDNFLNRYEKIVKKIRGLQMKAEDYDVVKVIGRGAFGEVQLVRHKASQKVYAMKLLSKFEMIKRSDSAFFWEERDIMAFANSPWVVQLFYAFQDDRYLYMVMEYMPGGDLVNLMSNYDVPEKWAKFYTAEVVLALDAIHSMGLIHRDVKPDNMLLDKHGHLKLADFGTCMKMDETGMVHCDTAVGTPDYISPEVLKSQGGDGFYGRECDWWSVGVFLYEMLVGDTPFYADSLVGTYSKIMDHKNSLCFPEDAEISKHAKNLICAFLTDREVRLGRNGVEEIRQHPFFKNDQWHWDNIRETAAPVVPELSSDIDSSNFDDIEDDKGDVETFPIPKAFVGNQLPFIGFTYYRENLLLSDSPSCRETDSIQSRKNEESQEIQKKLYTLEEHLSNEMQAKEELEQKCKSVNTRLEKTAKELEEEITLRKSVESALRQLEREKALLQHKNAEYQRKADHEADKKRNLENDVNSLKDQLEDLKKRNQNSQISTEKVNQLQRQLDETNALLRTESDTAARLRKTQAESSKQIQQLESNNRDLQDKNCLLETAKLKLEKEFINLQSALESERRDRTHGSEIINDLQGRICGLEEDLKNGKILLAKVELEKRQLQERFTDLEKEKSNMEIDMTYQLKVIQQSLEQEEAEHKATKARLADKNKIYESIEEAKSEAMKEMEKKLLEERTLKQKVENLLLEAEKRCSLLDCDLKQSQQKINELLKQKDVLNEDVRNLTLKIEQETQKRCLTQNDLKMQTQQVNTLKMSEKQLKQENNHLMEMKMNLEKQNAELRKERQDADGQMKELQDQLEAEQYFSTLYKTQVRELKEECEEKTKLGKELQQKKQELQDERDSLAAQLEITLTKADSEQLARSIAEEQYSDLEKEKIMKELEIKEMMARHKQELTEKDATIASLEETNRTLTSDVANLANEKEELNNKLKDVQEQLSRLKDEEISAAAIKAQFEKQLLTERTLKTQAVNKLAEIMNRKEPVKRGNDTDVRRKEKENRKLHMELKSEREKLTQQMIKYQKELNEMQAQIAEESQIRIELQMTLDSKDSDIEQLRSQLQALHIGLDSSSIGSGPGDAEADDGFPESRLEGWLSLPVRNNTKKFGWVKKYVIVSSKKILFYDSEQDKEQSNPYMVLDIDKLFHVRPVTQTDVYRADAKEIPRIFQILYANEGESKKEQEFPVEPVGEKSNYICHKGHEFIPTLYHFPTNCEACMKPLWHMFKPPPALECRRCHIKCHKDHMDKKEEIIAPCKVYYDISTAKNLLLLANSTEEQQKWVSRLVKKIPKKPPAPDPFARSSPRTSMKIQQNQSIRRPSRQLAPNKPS

IC50 [1]: > 10 µM
SMILES: COc1cc(CCC(=O)N2CCN(S(=O)(=O)c3cccc4cnccc34)CC2)ccc1O

Activity [2]: Dde
SMILES: O=C(/C=C/c1ccc(O)c(O)c1)N1CCCN(S(=O)(=O)c2cccc3cnccc23)CC1
Selectivity ratio (Homo sapiens): 5.2

Activity [2]: Dde
SMILES: O=C(CCc1ccc(O)c(O)c1)N1CCN(S(=O)(=O)c2cccc3cnccc23)CC1
Selectivity ratio (Homo sapiens): 46.9

Activity [3]: Active
KSV (Albumin [4]): 1.68 10^5L/mol
Activity [5]: Active
Activity [6]: Tde
Activity [7]: Tde
Activity [8]: Active
Activity [2]: Dde
Activity [9]: Tde
Activity [10]: Active
Activity [11]: Active
Activity [12]: Active
ka (Albumin [13]): 7.94 10^5L/mol
Activity [14]: Active
Activity [15]: Active
Activity [16]: Active
Activity [17]: Active
Activity [18]: Active
CLint [19]: 15.3 µL/min/mg
deltaT [20]: 0.2 °C
Activity [21]: Tde
Activity [22]: Active
Activity [23]: Active
SMILES: O=C(CCc1ccc(O)c(O)c1)N1CCCN(S(=O)(=O)c2cccc3cnccc23)CC1
Selectivity ratio (Homo sapiens): 1.4
